Results published in ChEMBL document CHEMBL3108739, “Activation and inhibition of thermosensitive TRP channels by voacangine, an alkaloid present in Voacanga africana, an African tree” (J Nat Prod, 2014).
Activity calls are given as the source filed them. The rule behind the calls is not given here.

Experiments:
[1] = target: T1, Transient receptor potential cation channel subfamily A member 1 (Homo sapiens, UniProt O75762); test: Agonist activity at TRPA1 isolated from human W138 cells expressed in HEK293T cells assessed as intracellular Ca2+ influx at 10 to 100 uM by Fluo-4 AM staining-based fluorescence analysis relative to allylisothiocyanate; type: cell-based
Outline: (§1)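 Tetracycline-induced (1 μg/mL) stable hTRPA1 in HEK T-REx cells, Fluo-4 AM loaded (3 μM, 1 h, 37 °C) in HEPES buffer pH 7.4 with probenecid; Ca2+ read at 37 °C. Compound 0.01−100 μM; HC-030031 30 μM pretreated 3 min. Responses as % of 5 μM ionomycin or of 100 μM AITC; TREx cells without TRPA1 as control; n = 4−8.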

[2] = target: T2, Transient receptor potential cation channel subfamily V member 1 (Homo sapiens, UniProt Q8NER1); test: Antagonist activity at human brain TRPV1 expressed in HEK293T cells assessed as inhibition of heat-induced intracellular Ca2+ influx measured for 42 mins by fluorescence-based assay; type: cell-based, HEK-293T
Outline: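 hTRPV1-HEK293T, Fluo-4 loaded; antagonist pretreated 3 min, plate heated from 40 to 45 °C, Ca2+ signal recorded 42 min. Data as % of heat response; IC50 from dose curve; n = 4−10.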

[3] = target: T2, Transient receptor potential cation channel subfamily V member 1; test: Competitive antagonist activity at human brain TRPV1 expressed in HEK293T cells assessed as inhibition of CAP-induced intracellular Ca2+ influx at 50 uM preincubated for 3 mins followed by CAP challenge measured after 10 mins of post compound washout; type: cell-based; settings: HEK-293T
Outline: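 hTRPV1-HEK293T cells incubated 3 min with 50 μM compound, washed six times with buffer, kept 10 min at 37 °C in dark, then challenged with 0.01 μM capsaicin; Fluo-4 Ca2+ read-out as % of 10 μM capsaicin.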

[4] = target: T1, Transient receptor potential cation channel subfamily A member 1; test: Antagonist activity at TRPA1 isolated from human W138 cells expressed in HEK293T cells assessed as AITC-induced intracellular Ca2+ influx at 100 uM by Fluo-4 AM staining-based fluorescence analysis; type: cell-based; settings: HEK-293T
[5] = target: T1, Transient receptor potential cation channel subfamily A member 1; test: Agonist activity at TRPA1 isolated from human W138 cells expressed in HEK293T cells assessed as intracellular Ca2+ influx at 100 uM by Fluo-4 AM staining-based fluorescence analysis in presence of antagonist HC-030031; type: cell-based; outline: as §1
[6] = target: T1, Transient receptor potential cation channel subfamily A member 1; test: Agonist activity at TRPA1 isolated from human W138 cells expressed in HEK293T cells assessed as intracellular Ca2+ influx at 100 uM by Fluo-4 AM staining-based fluorescence analysis; type: cell-based; outline: as §1
[7] = target: Transient receptor potential cation channel subfamily M member 8 (Mus musculus) (UniProt Q8R4D5); settings: Dorsal root ganglion, HEK T-REx, 100 uM
[8] = target: Transient receptor potential cation channel subfamily M member 8 (Mus musculus) (UniProt Q8R4D5); settings: Dorsal root ganglion, HEK T-REx, 5 to 100 uM
[9] = target: Transient receptor potential cation channel subfamily M member 8 (Mus musculus) (UniProt Q8R4D5); settings: Dorsal root ganglion, HEK T-REx, 10 to 50 uM

T1 sequence (O75762 whole entry): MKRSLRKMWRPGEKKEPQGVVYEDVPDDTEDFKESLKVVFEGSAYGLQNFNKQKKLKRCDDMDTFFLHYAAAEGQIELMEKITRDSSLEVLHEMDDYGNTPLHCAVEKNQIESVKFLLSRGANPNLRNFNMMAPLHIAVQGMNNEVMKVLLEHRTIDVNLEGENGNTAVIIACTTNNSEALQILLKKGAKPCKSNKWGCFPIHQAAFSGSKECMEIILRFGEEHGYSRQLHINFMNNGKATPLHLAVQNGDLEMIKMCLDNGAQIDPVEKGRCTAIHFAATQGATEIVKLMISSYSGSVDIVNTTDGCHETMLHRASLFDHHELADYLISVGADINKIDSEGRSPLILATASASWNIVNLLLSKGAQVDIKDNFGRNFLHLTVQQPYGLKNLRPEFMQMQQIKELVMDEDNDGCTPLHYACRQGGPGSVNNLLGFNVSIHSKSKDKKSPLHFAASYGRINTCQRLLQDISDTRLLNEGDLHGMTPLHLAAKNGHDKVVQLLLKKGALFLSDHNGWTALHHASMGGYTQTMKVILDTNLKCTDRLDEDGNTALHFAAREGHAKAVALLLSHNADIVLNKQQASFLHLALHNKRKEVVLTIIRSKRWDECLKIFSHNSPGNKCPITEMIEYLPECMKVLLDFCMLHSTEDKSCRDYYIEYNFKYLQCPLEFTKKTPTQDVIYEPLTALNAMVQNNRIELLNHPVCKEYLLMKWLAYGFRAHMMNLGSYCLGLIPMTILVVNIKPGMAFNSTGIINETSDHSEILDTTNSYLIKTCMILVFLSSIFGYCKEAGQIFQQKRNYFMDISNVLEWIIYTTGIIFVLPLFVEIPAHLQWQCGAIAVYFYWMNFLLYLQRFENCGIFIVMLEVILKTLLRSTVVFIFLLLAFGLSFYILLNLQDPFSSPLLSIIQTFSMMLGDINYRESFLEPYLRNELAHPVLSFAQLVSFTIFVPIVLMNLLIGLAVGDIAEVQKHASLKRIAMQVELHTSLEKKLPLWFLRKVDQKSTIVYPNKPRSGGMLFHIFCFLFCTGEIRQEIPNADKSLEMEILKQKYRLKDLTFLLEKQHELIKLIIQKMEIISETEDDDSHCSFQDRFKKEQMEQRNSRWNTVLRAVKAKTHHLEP
Chain of Transient receptor potential cation channel subfamily M member 8 (Mus musculus) (Q8R4D5 whole entry): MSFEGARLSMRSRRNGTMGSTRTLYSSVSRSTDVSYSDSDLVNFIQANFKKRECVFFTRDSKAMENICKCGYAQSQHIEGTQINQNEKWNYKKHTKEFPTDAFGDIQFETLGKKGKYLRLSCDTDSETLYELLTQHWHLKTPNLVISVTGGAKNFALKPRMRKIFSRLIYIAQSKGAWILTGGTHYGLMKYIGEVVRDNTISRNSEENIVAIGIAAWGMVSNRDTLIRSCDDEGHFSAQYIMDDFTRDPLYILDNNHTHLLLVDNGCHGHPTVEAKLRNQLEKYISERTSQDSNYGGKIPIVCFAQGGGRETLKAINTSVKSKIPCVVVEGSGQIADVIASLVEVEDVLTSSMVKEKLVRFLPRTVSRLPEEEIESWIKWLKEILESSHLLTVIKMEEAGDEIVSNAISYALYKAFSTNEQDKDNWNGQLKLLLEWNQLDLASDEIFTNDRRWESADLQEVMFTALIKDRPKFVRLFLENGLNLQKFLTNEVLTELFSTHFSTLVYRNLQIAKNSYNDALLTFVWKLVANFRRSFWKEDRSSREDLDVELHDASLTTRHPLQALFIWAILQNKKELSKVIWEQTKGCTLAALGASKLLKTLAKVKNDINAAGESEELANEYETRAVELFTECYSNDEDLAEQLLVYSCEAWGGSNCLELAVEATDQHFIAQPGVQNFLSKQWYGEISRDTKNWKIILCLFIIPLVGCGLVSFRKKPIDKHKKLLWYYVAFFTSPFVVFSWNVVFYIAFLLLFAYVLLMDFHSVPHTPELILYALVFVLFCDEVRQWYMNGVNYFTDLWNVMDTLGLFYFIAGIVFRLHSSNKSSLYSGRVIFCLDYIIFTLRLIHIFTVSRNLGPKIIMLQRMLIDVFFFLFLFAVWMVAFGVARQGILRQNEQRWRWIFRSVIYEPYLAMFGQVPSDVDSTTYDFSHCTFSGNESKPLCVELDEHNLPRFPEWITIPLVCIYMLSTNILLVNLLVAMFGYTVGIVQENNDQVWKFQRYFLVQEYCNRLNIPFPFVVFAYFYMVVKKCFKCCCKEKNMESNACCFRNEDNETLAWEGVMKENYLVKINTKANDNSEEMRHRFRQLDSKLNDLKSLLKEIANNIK
T2 sequence (Q8NER1 whole entry): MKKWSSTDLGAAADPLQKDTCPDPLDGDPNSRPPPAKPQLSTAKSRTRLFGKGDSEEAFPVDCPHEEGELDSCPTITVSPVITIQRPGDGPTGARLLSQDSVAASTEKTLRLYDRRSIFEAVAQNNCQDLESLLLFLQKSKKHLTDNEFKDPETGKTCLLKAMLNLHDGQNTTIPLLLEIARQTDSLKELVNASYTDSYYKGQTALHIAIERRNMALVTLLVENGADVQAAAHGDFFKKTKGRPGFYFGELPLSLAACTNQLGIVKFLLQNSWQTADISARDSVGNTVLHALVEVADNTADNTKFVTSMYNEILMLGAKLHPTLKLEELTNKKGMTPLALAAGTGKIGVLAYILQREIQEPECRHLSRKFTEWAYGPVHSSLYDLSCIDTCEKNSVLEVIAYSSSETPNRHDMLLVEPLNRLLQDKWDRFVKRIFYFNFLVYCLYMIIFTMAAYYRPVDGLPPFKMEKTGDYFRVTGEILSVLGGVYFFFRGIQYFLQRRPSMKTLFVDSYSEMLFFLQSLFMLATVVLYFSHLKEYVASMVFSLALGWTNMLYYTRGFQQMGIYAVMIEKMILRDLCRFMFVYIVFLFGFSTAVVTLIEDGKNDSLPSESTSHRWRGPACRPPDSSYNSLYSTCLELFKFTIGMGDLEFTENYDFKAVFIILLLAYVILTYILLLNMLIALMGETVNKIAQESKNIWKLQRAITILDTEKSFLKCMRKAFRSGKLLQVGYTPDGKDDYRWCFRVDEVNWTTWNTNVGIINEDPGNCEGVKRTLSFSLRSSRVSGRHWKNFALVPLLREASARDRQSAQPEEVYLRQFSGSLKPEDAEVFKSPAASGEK

With `CC[C@H]1C[C@@H]2CN3CCc4c([nH]c5ccc(OC)cc45)[C@](C(=O)OC)(C2)[C@H]13` [VOACANGINE] the Activity [1] was 98%, the IC50 [2] was 24 µM and the inhibition ([2]; HEK-293T) was “Dose-dependent effect”. The inhibition [3] was “inactive”, the Activity [4] was “inactive” and the Activity [5] was “inactive”. For the same compound, the Activity [6] was “Active”, the inhibition [7] was “inactive” and the inhibition [8] was “Active”. For the same compound, the inhibition [9] was “inactive”.
